This assay in a line: Inhibition of alpha-glucosidase (unknown origin) using PNP glycoside as substrate preincubated for 30 mins followed by substrate addition after 60 mins by spectrophotometric analysis. Also noted: species or system Homo sapiens. The gist of the method: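 Enzyme activity run in 50 mM phosphate buffer, pH 6.8, containing 5% v/v DMSO. Inhibitors pre-incubated with enzyme 30 min at 37 °C, then PNP glycoside substrate added and reaction run 60 min at 37 °C. Absorbance read at 400 nm. Triplicate runs at five concentrations spanning the IC50 estimated in a first round; means adopted.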
Compound `CC(C)(C)c1ccc(C(=O)Nn2c(-c3cc4ccccc4oc3=O)cs/c2=N\c2ccc(Cl)c(Cl)c2)cc1` registered an IC50 of 0.78 µM. In turn, `COc1ccc(/N=c2\scc(-c3cc4ccccc4oc3=O)n2NC(=O)c2ccccc2)cc1` returned an IC50 of 6.5 µM. `COc1ccc(/N=c2\scc(-c3cc4ccccc4oc3=O)n2NC(=O)c2ccc(C(C)(C)C)cc2)cc1`: half-maximal inhibition (IC50) was put at 1.4 µM. For the compound `COc1ccc(/N=c2\scc(-c3cc4ccccc4oc3=O)n2NC(=O)c2ccccc2O)cc1`, half-maximal inhibition (IC50) required 1.1 µM. Regarding `O=C(Nn1c(-c2cc3ccccc3oc2=O)cs/c1=N\c1cccc(Br)c1)c1ccccc1O`, the concentration for half-maximal inhibition (IC50) was determined as 4.06 µM. Compound `COc1ccc(C(=O)Nn2c(-c3cc4ccccc4oc3=O)cs/c2=N\c2ccc(Cl)c(Cl)c2)c(OC)c1` displayed an IC50 of 2.5 µM.

Take `COc1ccc(/N=c2\scc(-c3cc4ccccc4oc3=O)n2NC(=O)c2ccc(OC)cc2OC)cc1`: half-maximal inhibition (IC50) was put at 7.4 µM.

Compound `COc1ccc(/N=c2\scc(-c3cc4ccccc4oc3=O)n2NC(=O)c2ccccc2OC)cc1` came in with an IC50 of 16.2 µM. `O=C(Nn1c(-c2cc3ccccc3oc2=O)cs/c1=N\c1ccc(Cl)c(Cl)c1)c1ccccc1O` showed an IC50 of 0.12 µM. As for `COc1ccc(/N=c2\scc(-c3cc4ccccc4oc3=O)n2NC(=O)c2cc(OC)cc(OC)c2)cc1`, it took 8.1 µM to reach half-maximal inhibition (IC50). With `COc1cc(OC)cc(C(=O)Nn2c(-c3cc4ccccc4oc3=O)cs/c2=N\c2cccc(Br)c2)c1`, the midpoint of inhibition, the IC50, lay at 9.19 µM. `COc1ccc(/N=c2\scc(-c3cc4ccccc4oc3=O)n2NC(=O)c2ccc(OC)cc2)cc1`: the concentration for half-maximal inhibition (IC50) was found to be 3.6 µM. For `COc1ccc(/N=c2\scc(-c3cc4ccccc4oc3=O)n2NC(=O)c2ccc(Br)cc2)cc1`, the IC50 was 9.45 µM. With `COc1ccc(/N=c2\scc(-c3cc4ccccc4oc3=O)n2NC(=O)c2ccc(C)cc2C)cc1`, the IC50 was determined as 2.9 µM.
